Results as given in ChEMBL document CHEMBL1144006, “Phenylalanine-containing hydroxamic acids as selective inhibitors of class IIb histone deacetylases (HDACs)” (Bioorg Med Chem, 2008).
Non-standard residues stand in square brackets, D forms with d. Residues, ends and D or L forms follow the SMILES beside them. *: point of attachment. Asu = N[C@@H](CCCCCC(=O)O)C(=O)O; Aib = CC(C)(N)C(=O)O; NHOH = ON*

How the values were obtained:
[1] = target: T1, Histone deacetylase 1 (Rattus norvegicus, UniProt Q4QQW4); assay: Inhibition of HDAC1 in rat liver extract
[2] = Inhibition of HDAC6 in rat liver extract
[3] = target: Histone deacetylase 1 (Homo sapiens, UniProt Q13547); assay: Inhibition of FLAG-tagged HDAC1 expressed in human 293T cells; type: cell-based
How it was run: (§1)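 FLAG-HDAC1 or FLAG-HDAC6 was immunoprecipitated with M2 agarose from lysates of overexpressing 293T cells, washed in enzyme buffer and diluted 1:10. Bead suspension, inhibitor and unselective fluorogenic substrate ZMAL were incubated at 37 C for 180 min. The reaction was stopped with TSA/borate pH 9.5/NDA and read at ex 330/em 390 nm. IC50 came from a dilution series against 0% and 100% (TSA) inhibition standards. Selectivity is the ratio of HDAC1 to HDAC6 IC50.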

[4] = target: T2, Protein deacetylase HDAC6 (Homo sapiens, UniProt Q9UBN7); assay: Inhibition of FLAG-tagged HDAC6 expressed in human 293T cells; type: cell-based
T2 sequence (Q9UBN7 whole entry): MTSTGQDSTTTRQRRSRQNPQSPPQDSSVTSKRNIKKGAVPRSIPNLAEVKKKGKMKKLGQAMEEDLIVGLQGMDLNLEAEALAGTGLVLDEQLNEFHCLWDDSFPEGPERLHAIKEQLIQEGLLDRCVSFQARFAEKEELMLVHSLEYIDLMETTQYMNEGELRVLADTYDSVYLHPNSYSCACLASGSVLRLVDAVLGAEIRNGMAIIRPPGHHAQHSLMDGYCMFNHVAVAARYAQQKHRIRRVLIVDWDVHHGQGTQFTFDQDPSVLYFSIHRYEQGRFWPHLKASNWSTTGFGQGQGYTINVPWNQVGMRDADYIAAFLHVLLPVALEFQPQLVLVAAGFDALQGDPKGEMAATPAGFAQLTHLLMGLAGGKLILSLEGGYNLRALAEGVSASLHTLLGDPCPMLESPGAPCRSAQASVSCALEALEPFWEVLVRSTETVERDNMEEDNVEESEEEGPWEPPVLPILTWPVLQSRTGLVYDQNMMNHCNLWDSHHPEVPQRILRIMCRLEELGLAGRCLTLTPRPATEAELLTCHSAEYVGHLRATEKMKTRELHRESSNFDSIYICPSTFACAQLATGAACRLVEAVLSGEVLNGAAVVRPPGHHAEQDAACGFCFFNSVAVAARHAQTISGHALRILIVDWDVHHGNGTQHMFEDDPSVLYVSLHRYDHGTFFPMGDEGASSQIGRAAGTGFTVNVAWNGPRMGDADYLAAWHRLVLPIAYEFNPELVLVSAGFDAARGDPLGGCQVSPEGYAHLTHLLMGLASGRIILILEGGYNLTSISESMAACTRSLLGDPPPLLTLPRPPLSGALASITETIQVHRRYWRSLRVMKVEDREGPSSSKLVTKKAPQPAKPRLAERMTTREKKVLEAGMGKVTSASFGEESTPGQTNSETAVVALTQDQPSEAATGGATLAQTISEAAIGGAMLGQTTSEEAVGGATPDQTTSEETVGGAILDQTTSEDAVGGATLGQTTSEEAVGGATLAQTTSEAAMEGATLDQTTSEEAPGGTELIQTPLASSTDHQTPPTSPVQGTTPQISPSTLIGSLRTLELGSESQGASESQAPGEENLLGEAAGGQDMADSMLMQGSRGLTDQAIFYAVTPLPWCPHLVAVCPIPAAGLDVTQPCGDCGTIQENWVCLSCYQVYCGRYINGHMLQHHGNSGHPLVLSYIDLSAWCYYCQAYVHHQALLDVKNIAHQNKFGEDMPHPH

[5] = organism: Rattus norvegicus; assay: Selectivity for rat liver HDAC6 over rat liver HDAC1
[6] = organism: Homo sapiens; assay: Selectivity for human FLAG-tagged HDAC6 over human FLAG-tagged HDAC1; how it was run: as §1
[7] = system: MCF7; assay: Cytotoxicity against human MCF7 cells after 48 hrs by One aqueous proliferation assay; type: functional, cell-based; details: MCF7, 48 h
How it was run: (§2)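 Cells seeded at 5000 per well, with compound or DMSO vehicle added 24 h after seeding. Incubated 48 h at 37 C, three replicates per concentration. Growth was read by MTS absorbance at 490 nm. GI50 is the concentration reducing cell number by 50% versus control.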

[8] = system: SQ20B; assay: Cytotoxicity against human SQ20B cells after 48 hrs by One aqueous proliferation assay; type: functional, cell-based; how it was run: as §2
[9] = system: HeLa; assay: Cytotoxicity against human HeLa cells after 48 hrs by One aqueous proliferation assay; type: functional, cell-based; how it was run: as §2
[10] = system: Jurkat; assay: Cytotoxicity against human Jurkat cells after 48 hrs by One aqueous proliferation assay; type: functional, cell-based; how it was run: as §2
[11] = system: MCF-10A; assay: Cytotoxicity against human MCF10A cells after 48 hrs by One aqueous proliferation assay; type: functional, cell-based; how it was run: as §2
[12] = system: PC-3; assay: Cytotoxicity against human PC3 cells after 48 hrs by One aqueous proliferation assay; type: functional, cell-based; details: PC-3, 48 h; how it was run: as §2
[13] = target: T1, Histone deacetylase 1; assay: Inhibition of HDAC1 in rat liver extract by trypsin assay
How it was run: (§3)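 Same rat liver extract and the subtype-selective substrates (Z-(propionyl)Lys-AMC for HDAC1, Boc(Ac)Lys-(F3-AMC) for HDAC6), incubated with inhibitor at 37 C. After incubation the reaction was developed with trypsin instead of NDA. IC50 was taken from a dilution series against 0% and 100% (TSA) inhibition standards.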

[14] = Inhibition of HDAC6 in rat liver extract by trypsin assay; how it was run: as §3

T1 sequence (Q4QQW4 whole entry): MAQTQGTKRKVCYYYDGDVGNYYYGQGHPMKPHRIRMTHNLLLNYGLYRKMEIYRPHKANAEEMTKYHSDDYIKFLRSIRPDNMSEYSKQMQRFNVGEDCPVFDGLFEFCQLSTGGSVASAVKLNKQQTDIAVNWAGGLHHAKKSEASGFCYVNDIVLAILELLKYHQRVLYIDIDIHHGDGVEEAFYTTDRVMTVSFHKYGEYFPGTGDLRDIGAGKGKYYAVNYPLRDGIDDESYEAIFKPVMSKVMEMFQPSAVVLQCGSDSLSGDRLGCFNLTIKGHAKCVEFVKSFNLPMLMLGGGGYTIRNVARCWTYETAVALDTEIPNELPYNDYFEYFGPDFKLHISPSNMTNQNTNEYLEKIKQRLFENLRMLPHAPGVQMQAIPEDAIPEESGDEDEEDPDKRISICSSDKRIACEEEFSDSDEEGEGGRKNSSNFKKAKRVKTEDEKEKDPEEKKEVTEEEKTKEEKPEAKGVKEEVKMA
Histone deacetylase 1 (Homo sapiens, UniProt Q13547), sequence (Q13547 whole entry): as the sequence (Q4QQW4 whole entry) above, with K8R, E399D, D424E, M481L counted along it

SMILES	IC50 [1] [nM]	IC50 [2] [nM]	IC50 [3] [µM]	IC50 [4] [nM]	Ratio IC50 [5]	Ratio IC50 [6]	IC50 [7] [µM]	IC50 [8] [µM]	IC50 [9] [µM]	IC50 [10] [nM]	IC50 [11] [µM]	IC50 [12] [µM]	IC50 [13] [µM]	IC50 [14] [µM]
COC(=O)[C@H](Cc1ccc(-c2cccs2)cc1)NC(=O)CCCCCCC(=O)NO	570	580	5.07	9990	0.98	0.51	4	6	3	400	8	1.8		
COC(=O)[C@H](Cc1ccc(-c2ccoc2)cc1)NC(=O)CCCCCCC(=O)NO	3180	2250	6.35	1130	1.41	5.62	1.5							
COC(=O)[C@H](Cc1ccc(Br)cc1)NC(=O)CCCCCCCC(=O)NO	2110	680	28.4	4670	3.1	6.09	0.9							
COC(=O)[C@H](Cc1ccc(-c2ccccc2)cc1)NC(=O)CCCCCCCC(=O)NO	1680	6100	9.54	2330	0.28	4.09	21	33	7	2700	42	9.9		
COC(=O)[C@H](Cc1ccc(-c2ccco2)cc1)NC(=O)CCCCCCCC(=O)NO	2440	470	9.76	2330	5.19	4.19	18							
COC(=O)[C@H](Cc1ccc(-c2ccc3ccccc3c2)cc1)NC(=O)CCCCCCC(=O)NO	630	910	2.98	1170	0.69	2.55	1.9							
CN(C)c1ccc(C(=O)NCCCCCCC(=O)NO)cc1	240	80	2.96	750	3	3.95								
COC(=O)[C@H](Cc1ccc(-c2ccc(-c3ccccc3)cc2)cc1)NC(=O)CCCCCCCC(=O)NO	8760	6760	38.3	14700	1.3	2.6	3.8							
COC(=O)[C@H](Cc1ccc(-c2ccsc2)cc1)NC(=O)CCCCCCCC(=O)NO	3010	810	19.2	1770	3.72	10.8	17	37	10	2800	32	10		
COC(=O)[C@H](Cc1ccc(-c2ccccc2)cc1)NC(=O)CCCCCCC(=O)NO	440	580	1.22	1050	0.76	1.16	5							
COC(=O)[C@H](Cc1ccc(-c2cccs2)cc1)NC(=O)CCCCCCCC(=O)NO	2550	840	16.8	4090	3.04	4.1	4							
COC(=O)[C@H](Cc1ccc(-c2ccc3ccccc3c2)cc1)NC(=O)CCCCCCCC(=O)NO			10.5	2850	1.38	3.7	4						5.19	3.76
COC(=O)[C@H](Cc1ccc(-c2ccsc2)cc1)NC(=O)CCCCCCC(=O)NO	590	500	3.34	4020	1.18	0.83	1.5							
COC(=O)[C@H](Cc1ccc(-c2ccoc2)cc1)NC(=O)CCCCCCCC(=O)NO	3030	680	10.3	1050	4.46	9.81	32	35	21	4000	44	10		
COC(=O)[C@H](Cc1ccc(-c2ccco2)cc1)NC(=O)CCCCCCC(=O)NO	7530	6760	2.61	4490	1.11	0.58	1.5							
COC(=O)[C@H](Cc1ccc(Br)cc1)NC(=O)CCCCCCC(=O)NO	3190	4980	22.9		0.64	13.5	22	25	15	3000	> 50	> 50		
CC1(C)NC(=O)[C@H](CCCCCC(=O)NO)NC(=O)[C@H]2CCCN2C(=O)[C@H](Cc2ccccc2)NC1=O (cyclo([Aib]F[dP][Asu](NHOH)))	21	230	0.0004	40	0.09	0.01								
COC(=O)[C@H](Cc1ccc(-c2ccc(-c3ccccc3)cc2)cc1)NC(=O)CCCCCCC(=O)NO	130	780	0.96	690	0.17	1.39	0.8							
